Paper PMC3667888 (Channels, 2013)
Numbering of substitutions follows the chain as printed.

Key:
[1] = molecular target: T1, Kv4.2 V261F mutant channels (co-injected with KChIP1b) (Rattus norvegicus, UniProt Q63881, V261F); experiment: Two-electrode voltage clamp, V261F mutant Kv4.2/KChIP1b in Xenopus oocytes; assay type: cell-based
T1 sequence (Q63881 1-630 V261F): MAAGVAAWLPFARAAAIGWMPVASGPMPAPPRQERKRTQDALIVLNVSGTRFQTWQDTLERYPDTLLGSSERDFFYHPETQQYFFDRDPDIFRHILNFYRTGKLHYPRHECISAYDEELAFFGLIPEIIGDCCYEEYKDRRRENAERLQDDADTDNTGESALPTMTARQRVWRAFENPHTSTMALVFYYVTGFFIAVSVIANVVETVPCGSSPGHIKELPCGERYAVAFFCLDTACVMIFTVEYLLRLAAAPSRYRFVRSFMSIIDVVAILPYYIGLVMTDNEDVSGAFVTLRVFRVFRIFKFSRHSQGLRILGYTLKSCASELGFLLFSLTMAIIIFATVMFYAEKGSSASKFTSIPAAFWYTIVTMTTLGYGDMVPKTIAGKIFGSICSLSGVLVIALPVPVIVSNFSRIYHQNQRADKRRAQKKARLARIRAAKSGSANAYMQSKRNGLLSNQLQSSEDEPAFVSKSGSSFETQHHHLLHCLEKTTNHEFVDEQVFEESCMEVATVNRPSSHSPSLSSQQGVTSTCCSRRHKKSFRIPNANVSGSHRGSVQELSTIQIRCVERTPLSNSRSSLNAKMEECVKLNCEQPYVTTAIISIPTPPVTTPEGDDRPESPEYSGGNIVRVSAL
Procedure, shortened: (§1)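 Rat Kv4.2 (WT or QuikChange mutant) RNA co-injected equimolar with KChIP1b, 5–10 ng/oocyte, into Xenopus oocytes held 1–5 d at 17–19 °C. Two-electrode voltage clamp at room temperature in perfused Na/K methanesulfonate HEPES saline, pH 7.4–7.5, with P/−4 or P/−6 leak subtraction. Peak current at +40 mV (from −90 mV) after 10 min of 10 μM AA is expressed relative to pre-AA current. Mean ± SE, n = cells.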

[2] = molecular target: T2, Kv4.2 K318R mutant channels (co-injected with KChIP1b) (Rattus norvegicus, UniProt Q63881, K318R); experiment: Two-electrode voltage clamp, K318R mutant Kv4.2/KChIP1b in Xenopus oocytes; assay type: cell-based; settings: 10 µM AA, 10 min
T2 sequence (Q63881 1-630 K318R): T1 sequence (Q63881 1-630 V261F) with F261V, K318R
Procedure, shortened: as §1

[3] = system: group of mutant Kv4.2 channels (V261F, K318Q, V261F/K318Q); experiment: Two-electrode voltage clamp, grouped mutant Kv4.2 channels; assay type: cell-based, rat; settings: 10 µM AA
Procedure, shortened: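 Xenopus oocytes co-expressing rat Kv4.2 (WT or mutant) with equimolar KChIP1b were recorded by two-electrode voltage clamp at room temperature. Peak conductance was calculated as G = I/(Vm − Vh), with Vh = −100 mV, and normalized to each cell's Gmax. It was plotted against step potential without and with 10 μM AA and fit to a first-order Boltzmann function to give V1/2 and slope.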

[4] = molecular target: T3, Kv4.2 L313F mutant channels (co-injected with KChIP1b) (Rattus norvegicus, UniProt Q63881, L313F); experiment: Two-electrode voltage clamp, L313F mutant Kv4.2/KChIP1b in Xenopus oocytes; assay type: cell-based; settings: 10 µM AA
T3 sequence (Q63881 1-630 L313F): T1 sequence (Q63881 1-630 V261F) with F261V, L313F
Procedure, shortened: as §1

CCCCC/C=C\C/C=C\C/C=C\C/C=C\CCCC(=O)O [AA, arachidonic acid]
V1/2 of conductance-voltage curve with AA ([1]; 10 µM AA, V261F): −17.1 mV | slope factor (k) of Boltzmann fit with AA ([1]; 10 µM AA, V261F): 10.9 | inhibition at 10 µM ([1]; read-out: inhibition of the peak K+ current): 18% | inhibition of peak K+ current by AA, effect of mutation [2]: preserved the strong inhibition by AA | average shift in V1/2 in the presence of AA for the three mutant constructs [3]: +5.7 mV | sensitivity to AA [4]: retained its sensitivity to AA
